In ChEMBL document CHEMBL1250448, “Inhibitor hijacking of Akt activation” (Nat Chem Biol, 2009):

Legend:
[1] = tested on: Proto-oncogene tyrosine-protein kinase receptor Ret (Homo sapiens), P07949 [Y791F]; test: Inhibition of RET Y791F mutant at 1 uM in presence of 10 uM ATP by Select Screen kinase assay relative to untreated control
Procedure, shortened: (§1)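 Profiling panel of 220 purified kinases (SelectScreen), each compound tested at 1 μM. Read-out is percent inhibition of kinase activity.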

[2] = target: Tyrosine-protein kinase ABL2 (Homo sapiens) (UniProt P42684); test: Inhibition of ABL2 at 1 uM in presence of 10 uM ATP by Select Screen kinase assay relative to untreated control
Procedure, shortened: (§2)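 Single-point screen at 1 μM against a panel of 220 purified kinases, run by Invitrogen staff as a SelectScreen profiling service. Read-out is percent inhibition of kinase activity.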

[3] = target: Ribosomal protein S6 kinase alpha-4 (Homo sapiens) (UniProt O75676); test: Inhibition of RPS6KA4 at 1 uM in presence of 10 uM ATP by Select Screen kinase assay relative to untreated control
[4] = target: Serine/threonine-protein kinase 4 (Homo sapiens) (UniProt Q13043); test: Inhibition of STK4 at 1 uM in presence of 10 uM ATP by Select Screen kinase assay relative to untreated control
Procedure, shortened: (§3)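 Commercial SelectScreen profiling panel of 220 purified kinases. Each kinase was tested at a single inhibitor concentration of 1 μM, and activity was expressed as percent inhibition.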

[5] = target: Serine/threonine-protein kinase Chk1 (Homo sapiens) (UniProt O14757); test: Inhibition of CHEK1 at 1 uM in presence of 10 uM ATP by Select Screen kinase assay relative to untreated control; procedure, shortened: as §2
[6] = target: Dual specificity protein kinase CLK3 (Homo sapiens) (UniProt P49761); test: Inhibition of CLK3 at 1 uM in presence of 100 uM ATP by Select Screen kinase assay relative to untreated control
Procedure, shortened: (§4)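 Part of a 220-kinase panel of purified kinases, each tested with compound at 1 μM. Percent inhibition was measured in the Invitrogen SelectScreen profiling assay.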

[7] = target: Casein kinase II subunit alpha (Homo sapiens) (UniProt P68400); test: Inhibition of CSNK2A1 at 1 uM in presence of 10 uM ATP by Select Screen kinase assay relative to untreated control; procedure, shortened: as §4
[8] = target: T1, Serine/threonine-protein kinase DCLK2 (Homo sapiens) (UniProt Q8N568); test: Inhibition of DCAMKL2 at 1 uM in presence of 100 uM ATP by Select Screen kinase assay relative to untreated control; procedure, shortened: as §2
T1 sequence (whole entry): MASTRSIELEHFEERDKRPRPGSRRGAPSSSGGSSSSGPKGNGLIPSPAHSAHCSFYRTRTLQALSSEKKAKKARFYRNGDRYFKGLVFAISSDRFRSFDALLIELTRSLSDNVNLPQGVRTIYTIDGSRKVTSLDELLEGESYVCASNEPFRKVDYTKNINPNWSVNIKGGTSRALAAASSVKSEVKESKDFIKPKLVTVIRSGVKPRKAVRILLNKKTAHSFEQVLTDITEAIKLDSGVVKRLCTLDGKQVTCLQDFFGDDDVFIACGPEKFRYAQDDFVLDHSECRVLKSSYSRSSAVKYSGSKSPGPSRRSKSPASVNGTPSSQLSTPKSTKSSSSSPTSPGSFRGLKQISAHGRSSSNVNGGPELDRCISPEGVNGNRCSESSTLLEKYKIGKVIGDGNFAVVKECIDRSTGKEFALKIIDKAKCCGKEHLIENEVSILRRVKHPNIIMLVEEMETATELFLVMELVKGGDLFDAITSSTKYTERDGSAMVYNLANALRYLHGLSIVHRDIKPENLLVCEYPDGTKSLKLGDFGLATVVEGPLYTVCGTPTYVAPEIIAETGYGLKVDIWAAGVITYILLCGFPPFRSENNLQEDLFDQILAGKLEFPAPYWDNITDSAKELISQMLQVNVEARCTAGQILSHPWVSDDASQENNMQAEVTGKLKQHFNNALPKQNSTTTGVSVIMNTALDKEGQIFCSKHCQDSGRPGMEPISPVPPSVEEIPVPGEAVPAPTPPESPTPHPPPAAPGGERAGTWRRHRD

[9] = target: Dual specificity tyrosine-phosphorylation-regulated kinase 4 (Homo sapiens) (UniProt Q9NR20); test: Inhibition of DYRK4 at 1 uM in presence of 10 uM ATP by Select Screen kinase assay relative to untreated control; procedure, shortened: as §1
[10] = target: Tyrosine-protein kinase Fgr (Homo sapiens) (UniProt P09769); test: Inhibition of FGR at 1 uM in presence of 10 uM ATP by Select Screen kinase assay relative to untreated control
Procedure, shortened: (§5)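 Single-concentration profiling at 1 μM against a panel of 220 purified kinases, run as an outsourced SelectScreen kinase profiling service. Activity is expressed as percent inhibition.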

[11] = target: Vascular endothelial growth factor receptor 3 (Homo sapiens) (UniProt P35916); test: Inhibition of FLT4 at 1 uM in presence of 10 uM ATP by Select Screen kinase assay relative to untreated control; procedure, shortened: as §5
[12] = tested on: Tyrosine-protein kinase JAK2 (Homo sapiens), O60674 [V617F]; test: Inhibition of JAK2 JH1 JH2 domain V617F mutant at 1 uM in presence of 10 uM ATP by Select Screen kinase assay relative to untreated control
[13] = target: Vascular endothelial growth factor receptor 2 (Homo sapiens) (UniProt P35968); test: Inhibition of KDR at 1 uM in presence of 10 uM ATP by Select Screen kinase assay relative to untreated control; procedure, shortened: as §5
[14] = target: Mitogen-activated protein kinase 1 (Homo sapiens) (UniProt P28482); test: Inhibition of MAPK1 at 1 uM in presence of 10 uM ATP by Select Screen kinase assay relative to untreated control; procedure, shortened: as §5
[15] = target: Serine/threonine-protein kinase Nek6 (Homo sapiens) (UniProt Q9HC98); test: Inhibition of NEK6 at 1 uM in presence of 10 uM ATP by Select Screen kinase assay relative to untreated control; procedure, shortened: as §3
[16] = target: BDNF/NT-3 growth factors receptor (Homo sapiens) (UniProt Q16620); test: Inhibition of NTRK2 at 1 uM in presence of 10 uM ATP by Select Screen kinase assay relative to untreated control; procedure, shortened: as §3
[17] = target: Serine/threonine-protein kinase PAK 4 (Homo sapiens) (UniProt O96013); test: Inhibition of PAK4 at 1 uM in presence of 10 uM ATP by Select Screen kinase assay relative to untreated control
[18] = target: Platelet-derived growth factor receptor beta (Homo sapiens) (UniProt P09619); test: Inhibition of PDGFRbeta at 1 uM in presence of 100 uM ATP by Select Screen kinase assay relative to untreated control
[19] = target: Protein kinase C delta type (Homo sapiens) (UniProt Q05655); test: Inhibition of PRKCD at 1 uM in presence of 10 uM ATP by Select Screen kinase assay relative to untreated control; procedure, shortened: as §1
[20] = target: Serine/threonine-protein kinase PAK 3 (Homo sapiens) (UniProt O75914); test: Inhibition of PAK3 at 1 uM in presence of 10 uM ATP by Select Screen kinase assay relative to untreated control

BDNF/NT-3 growth factors receptor (Homo sapiens), sequence (Q16620 32-822 limits assumed): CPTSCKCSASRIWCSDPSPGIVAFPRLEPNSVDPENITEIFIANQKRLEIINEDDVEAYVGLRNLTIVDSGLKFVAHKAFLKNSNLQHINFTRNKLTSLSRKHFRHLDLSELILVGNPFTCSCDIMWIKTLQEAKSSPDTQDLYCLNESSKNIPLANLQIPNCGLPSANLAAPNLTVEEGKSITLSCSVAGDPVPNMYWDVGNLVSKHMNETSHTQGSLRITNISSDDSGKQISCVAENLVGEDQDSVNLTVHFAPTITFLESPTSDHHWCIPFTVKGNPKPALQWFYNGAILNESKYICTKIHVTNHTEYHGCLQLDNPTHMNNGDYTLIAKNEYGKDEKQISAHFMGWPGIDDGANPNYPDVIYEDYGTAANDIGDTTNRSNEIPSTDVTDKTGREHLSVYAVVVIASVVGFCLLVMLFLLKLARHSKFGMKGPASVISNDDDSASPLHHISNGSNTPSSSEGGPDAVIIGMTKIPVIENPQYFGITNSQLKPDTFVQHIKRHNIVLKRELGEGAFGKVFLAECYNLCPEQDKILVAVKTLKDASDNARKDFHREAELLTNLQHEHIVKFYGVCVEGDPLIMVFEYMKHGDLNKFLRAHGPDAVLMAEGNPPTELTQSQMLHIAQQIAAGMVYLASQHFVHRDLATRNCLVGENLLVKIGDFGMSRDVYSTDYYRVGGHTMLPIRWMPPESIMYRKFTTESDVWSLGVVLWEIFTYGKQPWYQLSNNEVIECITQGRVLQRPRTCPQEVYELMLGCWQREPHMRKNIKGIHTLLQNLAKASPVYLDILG
Mitogen-activated protein kinase 1 (Homo sapiens), sequence (P28482 whole entry): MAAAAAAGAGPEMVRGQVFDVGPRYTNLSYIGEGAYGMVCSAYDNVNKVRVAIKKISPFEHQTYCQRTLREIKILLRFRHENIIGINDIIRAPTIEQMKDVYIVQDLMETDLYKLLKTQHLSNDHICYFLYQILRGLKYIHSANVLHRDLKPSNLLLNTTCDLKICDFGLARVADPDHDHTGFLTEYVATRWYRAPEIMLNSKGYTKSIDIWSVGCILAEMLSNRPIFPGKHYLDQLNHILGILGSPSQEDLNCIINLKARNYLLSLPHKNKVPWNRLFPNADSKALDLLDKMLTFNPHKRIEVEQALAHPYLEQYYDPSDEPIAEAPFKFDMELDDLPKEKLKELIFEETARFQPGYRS
Serine/threonine-protein kinase Nek6 (Homo sapiens), sequence (Q9HC98 whole entry): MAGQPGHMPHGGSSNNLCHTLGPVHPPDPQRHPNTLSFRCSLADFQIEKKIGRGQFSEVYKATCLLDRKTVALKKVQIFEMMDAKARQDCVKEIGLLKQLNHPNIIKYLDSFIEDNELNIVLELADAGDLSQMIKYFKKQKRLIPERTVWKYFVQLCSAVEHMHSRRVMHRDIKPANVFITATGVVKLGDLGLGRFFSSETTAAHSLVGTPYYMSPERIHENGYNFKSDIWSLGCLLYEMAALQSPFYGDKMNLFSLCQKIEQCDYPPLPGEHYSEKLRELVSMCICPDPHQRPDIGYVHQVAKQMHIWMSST
Vascular endothelial growth factor receptor 3 (Homo sapiens), sequence (P35916 whole entry, the tested form may be a part): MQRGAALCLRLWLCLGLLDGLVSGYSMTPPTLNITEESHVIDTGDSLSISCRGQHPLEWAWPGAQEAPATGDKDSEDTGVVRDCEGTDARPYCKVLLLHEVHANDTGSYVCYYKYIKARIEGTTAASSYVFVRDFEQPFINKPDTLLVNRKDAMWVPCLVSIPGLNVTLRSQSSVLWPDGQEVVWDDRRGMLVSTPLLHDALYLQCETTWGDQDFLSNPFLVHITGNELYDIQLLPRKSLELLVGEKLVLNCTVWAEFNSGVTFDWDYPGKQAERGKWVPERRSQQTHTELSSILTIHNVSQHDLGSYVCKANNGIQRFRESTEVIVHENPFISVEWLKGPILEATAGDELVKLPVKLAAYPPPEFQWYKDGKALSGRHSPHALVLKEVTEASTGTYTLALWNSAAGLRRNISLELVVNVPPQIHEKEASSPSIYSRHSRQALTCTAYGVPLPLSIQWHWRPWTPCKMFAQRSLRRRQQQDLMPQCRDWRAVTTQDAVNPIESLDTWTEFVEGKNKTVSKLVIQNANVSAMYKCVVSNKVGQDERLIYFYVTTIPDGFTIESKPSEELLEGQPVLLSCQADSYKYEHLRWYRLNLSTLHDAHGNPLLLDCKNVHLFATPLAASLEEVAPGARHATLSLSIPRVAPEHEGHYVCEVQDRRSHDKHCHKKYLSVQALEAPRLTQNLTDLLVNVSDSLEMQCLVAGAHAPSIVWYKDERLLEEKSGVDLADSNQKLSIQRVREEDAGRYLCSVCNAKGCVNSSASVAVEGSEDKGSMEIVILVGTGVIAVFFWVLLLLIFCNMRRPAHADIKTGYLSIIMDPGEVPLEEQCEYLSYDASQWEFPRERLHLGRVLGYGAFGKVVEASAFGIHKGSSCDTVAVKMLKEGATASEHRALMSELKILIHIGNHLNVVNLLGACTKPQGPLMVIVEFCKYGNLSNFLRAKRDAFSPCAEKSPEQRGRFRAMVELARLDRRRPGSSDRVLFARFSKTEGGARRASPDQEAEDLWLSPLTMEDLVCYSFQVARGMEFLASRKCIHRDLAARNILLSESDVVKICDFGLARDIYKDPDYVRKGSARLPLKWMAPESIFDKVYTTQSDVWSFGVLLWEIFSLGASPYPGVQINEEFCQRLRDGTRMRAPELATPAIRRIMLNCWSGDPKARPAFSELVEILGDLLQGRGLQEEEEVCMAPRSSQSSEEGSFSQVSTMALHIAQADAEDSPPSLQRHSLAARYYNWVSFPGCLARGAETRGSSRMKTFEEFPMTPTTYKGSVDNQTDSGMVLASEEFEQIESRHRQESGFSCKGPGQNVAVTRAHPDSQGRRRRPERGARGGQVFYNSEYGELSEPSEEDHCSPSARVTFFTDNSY
Tyrosine-protein kinase Fgr (Homo sapiens), sequence (P09769 2-529 limits assumed): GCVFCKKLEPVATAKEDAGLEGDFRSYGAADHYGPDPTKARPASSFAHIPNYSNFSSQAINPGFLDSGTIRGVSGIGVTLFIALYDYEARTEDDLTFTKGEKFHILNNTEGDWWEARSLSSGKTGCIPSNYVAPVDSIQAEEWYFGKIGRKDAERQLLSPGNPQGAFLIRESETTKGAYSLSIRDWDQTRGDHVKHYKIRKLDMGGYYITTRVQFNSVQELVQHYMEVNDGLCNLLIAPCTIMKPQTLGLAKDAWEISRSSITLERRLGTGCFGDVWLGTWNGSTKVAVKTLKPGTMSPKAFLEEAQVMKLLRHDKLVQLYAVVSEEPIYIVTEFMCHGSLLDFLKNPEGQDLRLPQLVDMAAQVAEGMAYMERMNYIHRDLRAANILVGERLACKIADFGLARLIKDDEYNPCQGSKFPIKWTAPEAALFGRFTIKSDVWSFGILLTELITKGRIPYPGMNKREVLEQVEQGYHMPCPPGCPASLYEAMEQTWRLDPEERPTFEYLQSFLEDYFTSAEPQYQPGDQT
Ribosomal protein S6 kinase alpha-4 (Homo sapiens), sequence (O75676 whole entry, looked up): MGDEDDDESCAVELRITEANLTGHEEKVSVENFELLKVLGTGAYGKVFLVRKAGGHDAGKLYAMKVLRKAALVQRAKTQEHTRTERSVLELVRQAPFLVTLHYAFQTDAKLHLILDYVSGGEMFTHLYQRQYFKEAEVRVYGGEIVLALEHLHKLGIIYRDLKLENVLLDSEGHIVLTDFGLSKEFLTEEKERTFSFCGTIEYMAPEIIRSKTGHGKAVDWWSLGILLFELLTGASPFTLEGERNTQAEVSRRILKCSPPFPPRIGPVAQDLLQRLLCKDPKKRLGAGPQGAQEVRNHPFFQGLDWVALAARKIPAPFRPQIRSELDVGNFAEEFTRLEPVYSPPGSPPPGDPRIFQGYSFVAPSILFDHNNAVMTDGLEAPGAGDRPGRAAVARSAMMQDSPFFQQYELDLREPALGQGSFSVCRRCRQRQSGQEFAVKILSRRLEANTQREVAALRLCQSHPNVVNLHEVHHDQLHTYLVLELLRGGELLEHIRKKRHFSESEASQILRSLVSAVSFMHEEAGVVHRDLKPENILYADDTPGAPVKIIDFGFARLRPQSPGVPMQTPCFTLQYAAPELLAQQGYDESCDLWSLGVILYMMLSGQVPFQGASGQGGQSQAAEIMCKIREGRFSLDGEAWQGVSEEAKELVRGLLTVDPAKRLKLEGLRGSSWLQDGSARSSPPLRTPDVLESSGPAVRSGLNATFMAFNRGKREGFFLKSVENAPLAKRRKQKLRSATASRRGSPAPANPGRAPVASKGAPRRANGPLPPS
Protein kinase C delta type (Homo sapiens), sequence (Q05655 whole entry, looked up): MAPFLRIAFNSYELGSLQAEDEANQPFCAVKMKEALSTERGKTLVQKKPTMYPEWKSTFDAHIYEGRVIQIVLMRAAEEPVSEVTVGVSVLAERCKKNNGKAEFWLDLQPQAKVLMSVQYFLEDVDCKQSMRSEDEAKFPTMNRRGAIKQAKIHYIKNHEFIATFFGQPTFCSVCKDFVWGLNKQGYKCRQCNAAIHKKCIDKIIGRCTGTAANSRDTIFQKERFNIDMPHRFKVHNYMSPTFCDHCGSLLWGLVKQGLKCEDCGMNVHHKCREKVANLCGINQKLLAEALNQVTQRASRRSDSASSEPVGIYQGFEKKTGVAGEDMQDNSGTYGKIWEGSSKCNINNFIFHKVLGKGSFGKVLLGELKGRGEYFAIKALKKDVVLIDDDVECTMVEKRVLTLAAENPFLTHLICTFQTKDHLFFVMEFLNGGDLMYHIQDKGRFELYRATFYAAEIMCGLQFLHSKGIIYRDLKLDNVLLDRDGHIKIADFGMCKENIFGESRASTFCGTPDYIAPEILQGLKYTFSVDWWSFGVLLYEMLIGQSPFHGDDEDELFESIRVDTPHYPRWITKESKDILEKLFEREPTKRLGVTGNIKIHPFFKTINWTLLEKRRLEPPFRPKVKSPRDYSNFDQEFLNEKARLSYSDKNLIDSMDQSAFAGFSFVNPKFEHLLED

Row | inhibition [1] | inhibition [2] | inhibition [3] | inhibition [4] | inhibition [5] | inhibition [6] | inhibition [7] | inhibition [8] | inhibition [9] | inhibition [10] | inhibition [11] | inhibition [12] | inhibition [13] | inhibition [14] | inhibition [15] | inhibition [16] | inhibition [17] | inhibition [18] | inhibition [19] | Structure (SMILES) | inhibition [20]
1 | 48% | 4% | 90% | 19% | 19% | 32% | 18% | 6% | 3% | 8% | 45% | -3% | 52% | 11% | 10% | 11% | 9% | 2% | -5% | COc1ccccc1N1CCN(c2ncnc3[nH]nc(Br)c23)CC1 | –
2 | 91% | 37% | 75% | 36% | 75% | 8% | 16% | 10% | 2% | 29% | 70% | 105% | 79% | 52% | 9% | 74% | 42% | 84% | 24% | O=C(NCCCNc1nc(Nc2cccc(NC(=O)N3CCCC3)c2)ncc1I)c1cccs1 | -2%

Row | Structure (SMILES) | inhibition [1] | inhibition [2] | inhibition [3] | inhibition [4] | inhibition [5] | inhibition [6] | inhibition [7] | inhibition [8] | inhibition [9] | inhibition [10] | inhibition [11] | inhibition [12] | inhibition [13] | inhibition [14] | inhibition [15] | inhibition [16] | inhibition [17] | inhibition [18] | inhibition [19] | inhibition [20]
3 | Cc1n[nH]c2ccc(-c3cncc(OC[C@@H](N)Cc4c[nH]c5ccccc45)c3)cc12 | – | – | – | – | – | – | – | 11% | – | 36% | 1% | – | – | 61% | 3% | 12% | – | – | – | 45%
